pIC50: −log10 of the molar value. Converted amounts (≈) assume the structure as drawn.
How the values were obtained:
[1] = system: Enterococcus faecalis; test: Antibacterial activity against Enterococcus faecalis MGH-2 EF1-1; assay type: functional
How it was run: (§1)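 MIC (μg/mL) by standard broth microtitration dilution following NCCLS M7-A5 for aerobically growing bacteria. Panel: Gram-negative E. coli MC4100 (wild-type) and E. coli Tol C (membrane efflux-pump deficient); Gram-positive Enterococcus faecalis, Staphylococcus aureus and Streptococcus pyogenes.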

[2] = system: Staphylococcus aureus; test: Antibacterial activity against Staphylococcus aureus UC-76 SA-1; assay type: functional; how it was run: as §1
[3] = system: Escherichia coli; test: Antibacterial activity against membrane efflux-pump deficient Escherichia coli Tol C EC2549; assay type: functional; how it was run: as §1
[4] = system: Escherichia coli; test: Antibacterial activity against Escherichia coli MC4100 EC2026; assay type: functional; how it was run: as §1
[5] = system: Streptococcus pyogenes; test: Antibacterial activity against Streptococcus pyogenes C-203 SP1-1; assay type: functional; how it was run: as §1
[6] = Inhibition of Escherichia coli H560 DNA gyrase assessed as DNA cleavage

Compound	MIC [1] [µg/mL]	MIC [2] [µg/mL]	MIC [3] [µg/mL]	MIC [4] [µg/mL]	MIC [5] [µg/mL]	pIC50 [6]
CN[C@H]1CCN(c2c(F)cc3c(=O)n(NC)c(=O)n(C4CC4)c3c2Cl)C1	> 64	> 64	8 (≈ 21 µM)	> 64	> 64	
NCC1CCN(c2c(F)cc3c(=O)n(N)c(=O)n(C4CC4)c3c2Cl)C1 (stereo not given)	0.25 (≈ 0.68 µM)	0.5 (≈ 1.36 µM)	0.25 (≈ 0.68 µM)	4 (≈ 10.9 µM)	0.13 (≈ 0.353 µM)	6.52
CC(=O)Nn1c(=O)c2cc(F)c(N3CCC(N)C3)c(Cl)c2n(C2CC2)c1=O (stereo not given)	> 64	> 64	2 (≈ 5.05 µM)	64 (≈ 162 µM)	> 64	5.00
N[C@H]1CCN(c2cc3c(cc2F)c(=O)n(N)c(=O)n3C2CC2)C1	32 (≈ 100 µM)	64 (≈ 200 µM)	1 (≈ 3.13 µM)	8 (≈ 25.1 µM)	16 (≈ 50.1 µM)	5.80
CC(C)n1c(=O)n(N)c(=O)c2cc(F)c(N3CCC(N)C3)c(Cl)c21 (stereo not given)	> 64	> 64	> 64	> 64	> 64	4.01
NC1CCN(c2c(F)cc3c(=O)n(N)c(=O)n(C4CCC4)c3c2Cl)C1 (stereo not given)	> 64	> 64	2 (≈ 5.44 µM)	16 (≈ 43.5 µM)	> 64	4.64
NC1CCN(c2c(F)cc3c(=O)n(N)c(=O)n(-c4ccc(F)cc4F)c3c2Cl)C1 (stereo not given)	> 64	> 64	64 (≈ 150 µM)	> 64	> 64	< 4.00
NC1CCN(c2c(F)cc3c(=O)n(N)c(=O)n(C4CC4)c3c2F)C1 (stereo not given)	8 (≈ 23.7 µM)	8 (≈ 23.7 µM)	0.25 (≈ 0.741 µM)	2 (≈ 5.93 µM)	4 (≈ 11.9 µM)	5.89
Cc1c(N2CCC(N)C2)c(F)cc2c(=O)n(N)c(=O)n(C3CC3)c12 (stereo not given)	2 (≈ 6 µM)	4 (≈ 12 µM)	0.06 (≈ 0.18 µM)	1 (≈ 3 µM)	0.5 (≈ 1.5 µM)	7.00
COc1c(N2CCC(N)C2)c(F)cc2c(=O)n(N)c(=O)n(C3CC3)c12 (stereo not given)	8 (≈ 22.9 µM)	8 (≈ 22.9 µM)	0.5 (≈ 1.43 µM)	4 (≈ 11.4 µM)	4 (≈ 11.4 µM)	5.37
N[C@H]1CCN(c2c(F)cc3c(=O)n(N)c(=O)n(C4CC4)c3c2C(F)(F)F)C1	32 (≈ 82.6 µM)	32 (≈ 82.6 µM)	0.25 (≈ 0.645 µM)	8 (≈ 20.7 µM)	4 (≈ 10.3 µM)	5.28
NC1CCN(c2cc(F)c3c(=O)n(N)c(=O)n(C4CC4)c3c2F)C1 (stereo not given)	> 64	> 64	4 (≈ 11.9 µM)	32 (≈ 94.9 µM)	> 64	4.77
Cc1c(N2CC[C@@H]([C@H](C)N)C2)c(F)c(C(F)F)c2c(=O)n(N)c(=O)n(C3CC3)c12	1 (≈ 2.43 µM)	1 (≈ 2.43 µM)	1 (≈ 2.43 µM)	64 (≈ 156 µM)	0.25 (≈ 0.608 µM)	5.09
NC1CCN(c2c(F)c(F)c3c(=O)n(N)c(=O)n(C4CC4)c3c2F)C1 (stereo not given)	32 (≈ 90.1 µM)	16 (≈ 45 µM)	0.5 (≈ 1.41 µM)	2 (≈ 5.63 µM)	16 (≈ 45 µM)	5.52
Nc1c(F)c(N2CCC(N)C2)c(F)c2c1c(=O)n(N)c(=O)n2C1CC1 (stereo not given)	64 (≈ 182 µM)	32 (≈ 90.8 µM)	1 (≈ 2.84 µM)	8 (≈ 22.7 µM)	32 (≈ 90.8 µM)	4.68
Cc1c(N2CC[C@@H]([C@H](C)N)C2)c(F)cc2c(=O)n(N)c(=O)n(C3CC3)c12	0.06 (≈ 0.166 µM)	0.06 (≈ 0.166 µM)	0.03 (≈ 0.083 µM)	1 (≈ 2.77 µM)	0.015 (≈ 0.0415 µM)	6.70
NCC1CCN(c2c(Cl)cc3c(=O)n(N)c(=O)n(C4CC4)c3c2Cl)C1 (stereo not given)	4 (≈ 10.4 µM)	4 (≈ 10.4 µM)	0.5 (≈ 1.3 µM)	16 (≈ 41.6 µM)	2 (≈ 5.2 µM)	5.92
Cc1c(F)c(N2CC[C@@H]([C@H](C)N)C2)c(C)c2c1c(=O)n(N)c(=O)n2C1CC1	0.06 (≈ 0.16 µM)	0.06 (≈ 0.16 µM)	0.03 (≈ 0.0799 µM)	2 (≈ 5.33 µM)	0.03 (≈ 0.0799 µM)	6.62
CN[C@H]1CCN(c2c(F)cc3c(=O)n(N)c(=O)n(C4CC4)c3c2Cl)C1	16 (≈ 43.5 µM)	16 (≈ 43.5 µM)	0.5 (≈ 1.36 µM)	4 (≈ 10.9 µM)	8 (≈ 21.8 µM)	5.21
CCOc1c(N2CCC(N)C2)c(F)cc2c(=O)n(N)c(=O)n(C3CC3)c12 (stereo not given)	> 64	> 64	4 (≈ 11 µM)	32 (≈ 88.1 µM)	64 (≈ 176 µM)	4.96
CCn1c(=O)n(N)c(=O)c2cc(F)c(N3CC[C@H](N)C3)cc21	> 64	> 64	16 (≈ 52.1 µM)	64 (≈ 208 µM)	> 64	4.46
N[C@H]1CCN(c2c(F)cc3c(=O)n(N)c(=O)n(C4CC4)c3c2Cl)C1	4 (≈ 11.3 µM)	2 (≈ 5.65 µM)	0.13 (≈ 0.367 µM)	0.5 (≈ 1.41 µM)	2 (≈ 5.65 µM)	6.40
N[C@H]1CCN(c2cc3c(cc2F)c(=O)n(N)c(=O)n3CC2CC2)C1	> 64	> 64	8 (≈ 24 µM)	> 64	> 64	4.70
O=C(O)c1cn(C2CC2)c2cc(N3CCNCC3)c(F)cc2c1=O [CIPROFLOXACIN]	0.4 (≈ 1.21 µM)	4 (≈ 12.1 µM)			2 (≈ 6.04 µM)	
